Published values of several laboratories.
Lines come from different studies, so protocols differ.
Target: Serine/threonine-protein kinase mTOR (MTOR, Homo sapiens, UniProt P42345)

`N[C@H]1CCN(c2nccc(-c3cnn4ncccc34)n2)C1` has a remaining binding of 66% (binding; 1 µM).
`Cc1cnc(Nc2ccc(C(=O)N3CCC(N4CCCC4)CC3)cc2)nc1-c1cc2ccccc2s1` gave a remaining binding of 85% (binding; competition with immobilised ligand; 1 µM).
`O=C(Nc1ccc(Oc2ccc(F)cc2)cc1)N1CCc2ncccc2[C@H]1c1ccc(F)cc1` gave a remaining binding of 100% (cell-free assay; competition with immobilised ligand; 1 µM).
For `c1cnn2ncc(-c3ccnc(N4CCC45COC5)n3)c2c1`, the remaining binding was 96% (binding; 1 µM).
For `COc1cc(-c2cn(C3CCc4ccccc4N(CC(F)(F)F)C3=O)nn2)ccc1-n1ccc(C)n1` (stereo not drawn), the remaining binding was 100% (cell-free assay; competition with immobilised ligand; 1 µM).
The remaining binding of `O=C(NCCCN1CCOCC1)c1ccc(Nc2nccc(-c3cc4ccccc4s3)n2)cc1` is reported as 75% (binding; competition with immobilised ligand; 1 µM).
With `c1cncc(-c2cccc(Nc3nccc(NC4CCCCC4)n3)c2)c1` the remaining binding was 94% (binding; competition with immobilised ligand; 10 µM).
`CN(C)c1ncnc(-c2ccc3nc(Nc4cc(CN5CCN(C(=O)CC(F)(F)F)CC5)ccn4)[nH]c3c2)c1Cl` has a remaining binding of 100% (cell-free assay; competition with immobilised ligand; 1 µM).
`CNC(=O)[C@@H]1CC[C@@H](n2c(-c3ccc4cnccc4c3)nc3ccc(C(=O)NCc4cccc(C(N)=O)c4)cc32)C1` gave a remaining binding of 66% (binding; competition with immobilised ligand; 1 µM).
`CN1CCN(c2cnc3c(C4CCN(C(=O)c5ccc(OC(F)(F)F)cc5N)CC4)ncnc3c2)CC1` has a remaining binding of 78% (cell-free assay; competition with immobilised ligand; 1 µM).
`O=C(NCC1CCOCC1)c1n[nH]cc1NC(=O)c1c(F)cccc1F` gave a remaining binding of 100% (binding; competition with immobilised ligand; 1 µM).
The remaining binding of `C[C@@H](c1ccc(-n2cnc3c(N)ncnc32)cc1)N1CCc2nn(C)c(Cc3ccccc3)c2C1=O` is reported as 83% (binding; competition with immobilised ligand; 0.1 µM).
With `FC(F)(F)Oc1cccc(-c2cnc3ccc(-c4ccncc4)nn23)c1` the remaining binding was 42% (cell-free assay; competition with immobilised ligand; 5 µM).
With `CN(C)c1ncc(F)c(-c2cnn3ncccc23)n1` the remaining binding was 100% (binding; 1 µM).
`O=C(c1ccc(Nc2ncc(Cl)c(-c3ccc(Cl)s3)n2)cc1)N1CCC(N2CCCC2)CC1` gave a remaining binding of 86% (binding; competition with immobilised ligand; 1 µM).
`F[C@@H]1CCN(c2nccc(-c3cnn4ncccc34)n2)C1` has a remaining binding of 77% (binding; 1 µM).
The remaining binding of `O=C(O)c1cc(-c2ccc(C3CCNCC3)cc2)c2ccc(-c3ccc(C(F)(F)F)cc3)cc2c1` is reported as 90% (cell-free assay; competition with immobilised ligand; 1 µM).
With `Cc1cnn2ncc(-c3ccnc(N(C)C)n3)c2c1` the remaining binding was 100% (binding; 1 µM).
For `COc1ncc2cc3ccccc3nc2c1C#N`, the remaining binding was 91% (cell-free assay; competition with immobilised ligand; 5 µM).
The remaining binding of `C[C@@H]1CCN(c2nccc(-c3cnn4ncccc34)n2)C1` is reported as 97% (binding; 1 µM).
`O=C(NCc1ncc(C(F)(F)F)cc1Cl)c1ccc2c(c1)C1(CCS(=O)(=O)CC1)[C@@H](C1CC1)N2S(=O)(=O)c1ccc(F)cc1` gave a remaining binding of 92% (cell-free assay; competition with immobilised ligand; 1 µM).
